SR-BI uptake up: enhances SR-BI lipid uptake from DiI-HDL; 0.096% of 320,000 active; activation, % at 12.5 µM; CHO ldlA[mSR-BI] cells, DiI-HDL uptake fluorescence, 3 h; 100 = double the neutral-control signal;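 active means mean replicate activation of at least 60% and every replicate at or above 60%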;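 further: 0% = median plate neutral-control signal and 100% = twice that signal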
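Test system: SR-BI-overexpressing, LDLR-lacking CHO cells; Also added: labelled HDL, 10 µg/mL; Measured by: bottom-read cell fluorescence after medium removal, ex 550/em 595 nm; Timing: 3 h uptake period with compound, 37 °C; Buffer or medium: F12, 0.5% BSA, 25 mM HEPES; Doses: single compound concentration, delivered by pin transfer.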
GASC-1 inh: blocks human GASC-1 demethylase activity. inhibition, % at 2.35 µM. GST-JMJD2C(1-420) H3K9me3 demethylation, DELFIA europium. 0.069% of 330,000 active. Q9H3R0;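 active means more than half of a compound's replicate wells show inhibition beyond 50%, single wells judged on their own value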;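 further: signal counts dimethyl H3K9 product captured on neutravidin plate; 0% = median of DMSO wells and 100% = 0.3 times that DMSO median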
SR-BI DiI inh: mouse SR-BI HDL lipid transfer inhibition; ldlA[mSR-BI] CHO cells, DiI-HDL uptake fluorescence, 3 h; inhibition, % at 12.5 µM; 0.96% of 320,000 active; AID 488896;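 active means mean replicate inhibition of at least 70% and a set share of replicates each scoring 70 or more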;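 further: 0% = median of neutral control wells and 100% = median of positive control wells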
AHR activator: human AHR activation; P35869; AHR-responsive luciferase reporter cells, luminescence; activation, % at 5 µM; 2.5% of 320,000 active; AID 2796; in the data active means activation above about 47%;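 further: 0% = vehicle wells and 100% = reference agonist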
FXN GAA850 act: increases GAA850 frataxin promoter reporter activity. HEK293 lucGAA850 FXN promoter luciferase reporter, 24 h; percent of 10 µM SAHA response. activation, % at 6 µM. 0.56% of 360,000 active. AID 540364;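 active means activation above the average of all compounds screened plus 3 SD, cutoff fixed separately per campaign, cut at about 7.5% in these data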;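 further: 0% = DMSO wells and 100% = 10 µM SAHA wells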
Numbers without * were called inactive; i = inactive; x = no result shown. The list is not random: actives were taken first. Their share in the collection is about 3.7%.

SMILES | SR-BI uptake up | GASC-1 inh | SR-BI DiI inh | AHR activator | FXN GAA850 act
N=c1n(CC(=O)c2ccc(Br)s2)c2ccccc2n1Cc1ccccc1 | 2 | -1 | -2 | 71* | -2
OCC1OC(n2ccc3c(SCc4ccccc4)ncnc32)C(O)C1O (configuration not stated) | 7 | x | -7 | x | 5
COc1ccccc1OCCNC(=O)C1CC(=O)N(Cc2ccc(C)cc2)C1 (configuration not stated) | 7 | 17 | -7 | 1 | 0
COC(=O)c1c(NC(=O)CN2CCC3(O)CCCCC3C2c2ccccc2OC)sc(C)c1C (configuration not stated) | -2 | 9 | 2 | 19 | 3
CSC(=NC#N)N1CCN(c2ccc(Cl)cc2)CC1 | 17 | -6 | -17 | 73* | 4
C=CCN(CC=C)C(=O)CN1C(=O)NC(c2ccccc2)(c2ccccc2)C1=O | 14 | -16 | -14 | -1 | 0
Cc1ccccc1N1CCN(C2CCCN(C(=O)c3ccnn3C)C2)CC1 (configuration not stated) | -5 | 19 | 5 | -2 | 1
CC(NC(N)=O)C(=O)OCC(=O)c1ccc(-c2ccccc2)cc1 (configuration not stated) | -9 | -11 | 9 | 4 | -1
Cc1ccccc1N=C1N=C(N)c2ccccc21 | 5 | 60* | -5 | 4 | 0
COc1ccc(-c2cc3cc(OC)c(OC)cc3cn2)cc1 | -79 | x | 79* | 65* | 6
Cc1ccccc1C(=O)N(Cc1nc2ccccc2c(=O)[nH]1)C1CCCC1 | -14 | 5 | 14 | -2 | -1
CCOc1ccc(C(C)=O)cc1COC(=O)C(C)N=C1NS(=O)(=O)c2ccccc21 (configuration not stated) | x | -5 | x | -1 | 1
CCOC(=O)C1=C(Nc2ccc(C)cc2)CC(C)(O)C(C(=O)OCC)C1c1ccccc1 (configuration not stated) | -10 | 1 | 10 | 4 | 0
Cc1ccc(C)c(OCCn2ccnc2)c1 | 7 | i | -7 | 20 | 3
CCCC(=O)Nc1nc2c(s1)COc1ccccc1-2 | -13 | -18 | 13 | 24 | 0
O=C(Nc1ccc(Br)cc1)c1cccn1-c1ncc(C(F)(F)F)cc1Cl | -29 | i | 29 | 62* | -4
CCC(CC)C(=O)N1CC(=O)Nc2ccc(F)cc2C1c1ccccc1 (configuration not stated) | 4 | -1 | -4 | 0 | 1
COc1cc(OC)c2cc(C(=O)N/N=C/c3cccc(OC)c3O)[nH]c2c1 | -121 | 4 | 121* | 49* | -2
CCOc1nc(Nc2ccccc2F)nc(OCC)n1 | 3 | -3 | -3 | 7 | 6
O=C(Nc1cccc(S(=O)(=O)N2CCCCC2)c1)c1ccco1 | -4 | 0 | 4 | 0 | 0
COCc1ccc(C(=O)OC(C)C(=O)Nc2c(C)n(C)n(-c3ccccc3)c2=O)cc1 (configuration not stated) | 6 | x | -6 | 1 | -1
CC(=O)Nc1ccc(S(=O)(=O)NC2(C(F)(F)F)NC(=O)N(CC(C)C)C2=O)cc1 (configuration not stated) | 14 | 2 | -14 | 58* | 3
CC(NC(=O)C1CCCN1S(=O)(=O)c1ccccc1)c1ccccc1 (configuration not stated) | -2 | 6 | 2 | -3 | 1
CCC1(c2ccc(C)cc2)NC(=O)N(C(C)C(=O)Nc2ccc(N3CCOCC3)cc2)C1=O (configuration not stated) | 2 | -2 | -2 | 3 | -1
c1ccc(-n2nnnc2Oc2ccc(-n3ccnc3)cc2)cc1 | 3 | -4 | -3 | 72* | -3
SMILES | SR-BI uptake up | GASC-1 inh | SR-BI DiI inh | AHR activator | FXN GAA850 act
COC(=O)Nc1nc(-c2ccccc2)c(C(=O)c2ccccc2)s1 | -91 | -1 | 91* | -2 | 1
COc1ccccc1C(=O)NC(=S)Nc1cccnc1Cl | x | 6 | x | 75* | 0
CN1N=C2c3ccccc3CCC2C1c1ccc(Cl)cc1 (configuration not stated) | 7 | -6 | -7 | 66* | 1
O=c1[nH]c2cc3c(cc2cc1CN(Cc1nnnn1CC1CCCO1)C1CCCCC1)OCO3 (configuration not stated) | 9 | 0 | -9 | 56* | 1
Cc1cc(C(=O)N/N=C/c2c[nH]c3ccccc23)c(C)o1 | -2 | 4 | 2 | 56* | 5
COc1ccc(NC(=O)C(=O)N/N=C/c2cc(C)n(-c3cccc(Cl)c3Cl)c2C)c(OC)c1 | -72 | 1 | 72* | 1 | 0
Cc1ccccc1C(=O)Oc1ccccc1N1C(=O)C2CC=CCC2C1=O (configuration not stated) | 29 | 16 | -29 | 75* | 3
O=C(NNC(=O)c1cc2cc(Br)ccc2oc1=O)c1ccc(O)cc1O | -83 | 8 | 83* | 3 | 0
Cc1cnc(C(=O)OCC(=O)Nc2cc(-c3cc(C)c(C)cc3C)nn2-c2ccccc2)cn1 | 4 | 3 | -4 | 60* | 1
O=C1C=C(c2ccc(F)cc2OCc2ccccc2)C[C@@H](c2ccc(F)cc2)C1 | -75 | 20 | 75* | 4 | 0
CN1C(=O)c2ccc(C(=O)Nc3ccccc3O)cc2C1=O | -1 | -13 | 1 | 56* | -1
COc1cc2ccccc2cc1C(=O)NC1CCC(C)CC1 (configuration not stated) | -71 | -6 | 71* | 0 | 3
CC(C)n1cc(/C=C2\NC(=O)N(c3cccc(Cl)c3)C2=O)c2ccccc21 | -98 | -7 | 98* | 41 | -7
CCN1C(=O)[C@H]2[C@@H](c3ccc(C)cc3)N3C(=O)N(c4ccc(C(F)(F)F)cc4)C(=O)[C@@]3(Cc3ccccc3)[C@H]2C1=O | 33 | -10 | -33 | -1 | 0
CNS(=O)(=O)c1cc(NC(=O)CCNC(=O)c2ccco2)ccc1C | 9 | 5 | -9 | -1 | 0
COc1ccc(NC(=O)C(NC(=O)Cc2cccs2)c2ccc(C)cc2)cc1 (configuration not stated) | 65* | 1 | -65 | 0 | -3
COc1ccccc1NC(=O)C(=O)Nc1ccccn1 | 21 | 1 | -21 | 39 | 1
COc1ccc(-c2cn3c(C)c(C(=O)Nc4cc(NC(C)=O)ccc4OC)sc3n2)cc1 | -75 | -6 | 75* | 6 | -5
COc1cccc(/C=N/NC(=O)c2c(C)nc3ccc(Br)cn23)c1O | -100 | 9 | 100* | 2 | -11
Fc1ccc(Cn2nnc(-c3ccc(Cl)cc3)n2)cc1 | 1 | -9 | -1 | -4 | 2
CCN1CCN(c2ccc(Cl)cc2NC(=O)c2ccc(-n3nc(C)cc3C)cc2)CC1 | -49 | 0 | 49 | 0 | -3
O=C(N/N=C/c1ccc(Br)cc1)c1ccccc1-n1cccc1 | 11 | 3 | -11 | 71* | 3
O=C(c1ccccc1F)N1CCN(c2ccccn2)CC1 | -8 | 0 | 8 | x | 2
COc1ccccc1CNC(=O)c1ccc2c(c1)OCO2 | x | -8 | x | 45 | 2
Cc1cc(C(=O)Nc2ccc3c(c2)CCC3)ccc1[N+](=O)[O-] | x | 1 | x | 6 | 4
CC(C)CN1C(=O)NC(NS(=O)(=O)c2ccc(N)cc2)(C(F)(F)F)C1=O (configuration not stated) | 27 | -1 | -27 | -3 | 0
CCN=c1scc(C)n1/N=C/c1cc(Br)c(O)c(OC)c1 | -72 | 0 | 72* | 49* | -1
CCn1c(C)nc2cc(C(=O)N/N=C/c3ccc(O)c(O)c3O)ccc21 | 5 | -30 | -5 | x | 2
O=[N+]([O-])c1cnn(-c2nc(-c3ccco3)cc(C(F)(F)F)n2)c1 | 5 | 6 | -5 | 0 | 1

Screening data: PubChem BioAssay, several laboratories
